One molecule from publication PMC11541586 (Communications Biology, 2024) can be followed below.

SMILES strings stand for the structures.

In one experiment the target is human LPA1 (Homo sapiens, UniProt Q92633). Description: NanoBiT-G-protein dissociation assay. Format: cell-based. Put shortly:
(§1)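 Human LPA1 (N-terminal FLAG-tagged, wild type or point mutant) is co-transfected into HEK293T cells with LgBiT-Gαi1, untagged Gβ1 and SmBiT-Gγ2 C68S. After 1 d, cells are resuspended in HBSS with 0.01% fatty-acid-free BSA and loaded with coelenterazine for 2 h.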

In the next experiment the target is human LPA1 W210A mutant (Homo sapiens, UniProt Q92633, W210A). Description: NanoBiT-G-protein dissociation assay, LPA1 W210A mutant. Format: cell-based. The essentials:
as §1

For the next experiment, the target named is human LPA1 W271F mutant (Homo sapiens, UniProt Q92633, W271F). In words: NanoBiT-G-protein dissociation assay, LPA1 W271F mutant. Format: cell-based. The essentials:
as §1

Another experiment has as its target human LPA1 L278A mutant (Homo sapiens, UniProt Q92633, L278A). Description: NanoBiT-G-protein dissociation assay, LPA1 L278A mutant. The format is cell-based. Put shortly:
as §1

The test system of another experiment is CNRs. Description: NanoBiT-G-protein dissociation assay for CNRs. Format: cell-based, human.
The target in another experiment is T1, FFAR4 (Homo sapiens, UniProt Q5NUL3).
T1 sequence (Q5NUL3 1-361): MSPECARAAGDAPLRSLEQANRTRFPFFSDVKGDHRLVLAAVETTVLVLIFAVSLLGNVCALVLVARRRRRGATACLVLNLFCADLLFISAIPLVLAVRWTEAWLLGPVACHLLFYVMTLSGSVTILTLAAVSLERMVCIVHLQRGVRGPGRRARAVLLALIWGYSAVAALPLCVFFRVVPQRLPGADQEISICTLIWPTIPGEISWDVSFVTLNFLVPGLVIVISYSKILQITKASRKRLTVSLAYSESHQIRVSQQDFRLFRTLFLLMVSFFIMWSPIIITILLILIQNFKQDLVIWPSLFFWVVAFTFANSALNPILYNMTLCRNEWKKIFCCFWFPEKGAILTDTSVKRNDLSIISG
Description: NanoBiT-G-protein dissociation assay for FFAR4. Format: cell-based. The note with it: FFAR4 (b17 prints FFARs).

Chain of human LPA1 (Q92633 whole entry): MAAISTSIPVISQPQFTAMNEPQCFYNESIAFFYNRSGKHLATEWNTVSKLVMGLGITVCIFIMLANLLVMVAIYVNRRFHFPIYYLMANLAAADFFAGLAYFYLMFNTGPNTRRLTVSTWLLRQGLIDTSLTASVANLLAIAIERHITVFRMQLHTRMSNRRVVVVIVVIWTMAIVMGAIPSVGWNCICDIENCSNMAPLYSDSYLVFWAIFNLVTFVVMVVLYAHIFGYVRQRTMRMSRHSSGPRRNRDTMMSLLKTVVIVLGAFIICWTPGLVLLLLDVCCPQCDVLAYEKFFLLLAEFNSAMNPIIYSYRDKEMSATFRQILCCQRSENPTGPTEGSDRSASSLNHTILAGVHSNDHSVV
Chain of human LPA1 W271F mutant (Q92633 whole entry W271F): as the sequence (Q92633 whole entry) above, with W271F counted along it
Chain of human LPA1 W210A mutant (Q92633 whole entry W210A): as the sequence (Q92633 whole entry) above, with W210A counted along it
Chain of human LPA1 L278A mutant (Q92633 whole entry L278A): as the sequence (Q92633 whole entry) above, with L278A counted along it

Turning to `CCc1oc2c([C@H](CO)N(CC)CC)cccc2c1C` [CpY, (2R)-2-(diethylamino)-2-(2-ethyl-3-methyl-benzofuran-7-yl)ethanol], at human LPA1 (EC50, WT LPA1), the EC50 turned out to be 950 pM. Further, at human LPA1 (compared with LPA), the “Emax relative to LPA” value was 1.5 fold. Also, the “agonistic activity (EC50) relative to LPA” value at human LPA1 (compared with LPA) is reported as 20 fold. Besides, the “response of mutant compared with wild type” value is listed as “responsive” at human LPA1 W210A mutant, “reduction in response” on human LPA1 W271F mutant and “reduced the activity” at human LPA1 L278A mutant. Besides, the “effect on receptor” value in the experiment with CNRs and at FFAR4 was “no activity” throughout.

The term EC50 denotes the midpoint of the concentration-response curve.
